Measurements from paper PMC12238435 (EJNMMI Radiopharmacy and Chemistry, 2025).
Like-named read-outs stand apart in the source and are kept apart here. Values belong to the compound of their own block, whether it stands above or below them.

Experiments:
[1] = test system: monocarboxylate transporter 1 (MCT1); conditions: AZD3965 1.1 mg/kg; same mouse model; ref Dillemuth et al. [2025]; cited from earlier work
[2] = ref Dillemuth et al. [2025]; cited from earlier work
[3] = test system: intracranial BT12 glioblastoma xenografts; test: PET imaging of mice with intracranial BT12 glioblastoma xenografts; type: in vivo, mouse; conditions: for SUV in healthy brain: i.v.
Outline: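 Mice were imaged 21 days after intracranial BT12 inoculation, under 1–2% isoflurane on a heating pad. Non-contrast HRCT came first, then the tracer (4.70 ± 0.44 MBq, 0.10 ± 0.06 µg) i.v. via tail-vein cannula and 60-min dynamic list-mode PET. For blocking, the MCT1 inhibitor (1.1 mg/kg) was given i.v. 15 min before tracer. SUV was corrected for injected dose, body weight and tail/cannula residue; TBR was also derived. Data are mean ± SD, unpaired t-test.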

[4] = In vivo stability analysis; set-up: species or system mouse; conditions: mice with BT12 glioblastoma, i.v.
Outline: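 After 60-min dynamic PET following tail-vein i.v. injection of the 18F-labelled peptide tracer, heparinized blood was centrifuged (2,100 × g, 5 min). Plasma was deproteinized with an equal volume of acetonitrile (14,000 × g, 3 min, RT), and fractions were gamma-counted. Protein-free plasma and acetonitrile-extracted brain homogenate were run on radio-HPLC (C18, 0.1% TFA water/acetonitrile, 12–80% B gradient). Peaks were assigned by reference retention times and co-injection.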

[5] = Ex vivo biodistribution in mice with glioblastoma; set-up: species or system mouse; conditions: no blocking, 60 min postinjection, gamma counting, mean, n=7 ([18F]FNA-N-CooP), n=4 ([18F]FNA)
[6] = PET, glioblastoma mice, no blocking, mean ± SD, n = 4
[7] = PET, no blocking, single mouse (one of two)

Compound: Cc1[nH]nc(C(F)(F)F)c1Cc1sc2c(c1C(=O)N1C[C@](C)(O)CO1)c(=O)n(C)c(=O)n2C(C)C [AZD3965]
- reduction of glioblastoma uptake of [^18F]FNA [1]: 76%

- tumor-to-brain ratio (TBR) [3, 6]: 1.51 ± 0.08
- SUV in healthy brain [3, 6]: 0.59 ± 0.05
Compound: O=C(O)c1ccc([18F])nc1 [[^18F]FNA, 6-[^18F]fluoronicotinic acid, reference compound]
- in vivo stability [2]: stable in vivo

- TBR [3, 7]: 1.28
- tumor SUV [3, 7]: 0.16
Compound: FB-CGLSGLGVA-NH2 [[^18F]FB-N-CooP]

- in vivo stability [4]: not stable in vivo
- %ID/g Kidney [5]: 8.88 ± 6.16 %ID/g
- %ID/g Urine [5]: 772.29 ± 373.58 %ID/g
- SUV in tumor, blocking with AZD3965 ([3]; AZD3965 1.1 mg/kg i.v. 15 min before tracer, single mouse (one of two)): 0.17
- SUV in healthy brain [3, 6]: 0.11 ± 0.02
Compound: FNA-CGLSGLGVA-NH2 [[^18F]FNA-N-CooP]
